# Assay results: ChEMBL document CHEMBL5724801, “EUbOPEN Chemogenomics Library - Multiplex” (2024)
# Where “and” joins values, the source holds several entries; their conditions need not be identical. Equal entries are not always repeated.
# Columns and labels:
# [1] = tested on: HEK-293T; assay: Multiplex assay against HEK293T; type: toxicity, cell-based; details: human
# Summary of the method: (§1)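 Tubulin, mitochondrial-mass and membrane-permeability phenotypes are per cents of healthy-nucleus cells. Cells were gated by CellPathfinder machine learning into Hoechst high-intensity objects or normal cells, normal cells into healthy, pyknosed or fragmented nuclei, and pyknosed cells into mitotic or apoptotic. Before that, live cells stained at seeding with Hoechst33342, BioTracker Green Microtubule Cytoskeleton Dye, MitoTracker Red and Annexin V Alexa Fluor 680 were imaged on a CQ1 microscope at 37°C and 5% CO2 after compound addition.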
# [2] = tested on: U2OS; assay: Multiplex assay against U2OS; type: toxicity, cell-based; details: human; summary of the method: as §1
# [3] = 12 h, 1 µM, compound concentration 1 uM
# [4] = 12 h, 10 µM, compound concentration 10 uM
# [5] = 24 h, 1 µM, compound concentration 1 uM
# [6] = 24 h, 10 µM, compound concentration 10 uM
# [7] = 48 h, 1 µM, compound concentration 1 uM
# [8] = 48 h, 10 µM, compound concentration 10 uM
smiles,measurement,setting,value
Cc1ccccc1C(=O)Nc1ccc(C(=O)N2CCCC(N(C)C)c3ccccc32)cc1.Cl (stereo not drawn),Population Apoptotic (%),[1]; [3],18% and 53%
same,Population Fragmented Nuclei (%),[1]; [3],6% and 5%
same,Population Healthy Nuclei (%),[1]; [3],80% and 79%
same,Population Hoechst High Intensity Objects (%),[1]; [3],8% and 6%
same,Population Membrane Permeable-Phenotype (%),[1]; [3],0%
same,Population Mitochondria Different-Phenotype (%),[1]; [3],51% and 72%
same,Population Mitotic Cells (%),[1]; [3],81% and 46%
same,Population Normal (%),[1]; [3],91% and 93%
same,Population Pyknosed Nuclei (%),[1]; [3],12% and 14%
same,Population Tubulin-Different-Phenotype (%),[1]; [3],33% and 29%
same,Total Cell Count,[1]; [3],519 and 412
same,Population Apoptotic (%),[1]; [4],53% and 64%
same,Population Fragmented Nuclei (%),[1]; [4],6% and 8%
same,Population Healthy Nuclei (%),[1]; [4],70% and 72%
same,Population Hoechst High Intensity Objects (%),[1]; [4],8% and 15%
same,Population Membrane Permeable-Phenotype (%),[1]; [4],0%
same,Population Mitochondria Different-Phenotype (%),[1]; [4],74% and 82%
same,Population Mitotic Cells (%),[1]; [4],46% and 35%
same,Population Normal (%),[1]; [4],91% and 84%
same,Population Pyknosed Nuclei (%),[1]; [4],22% and 18%
same,Population Tubulin-Different-Phenotype (%),[1]; [4],60% and 61%
same,Total Cell Count,[1]; [4],233 and 285
same,Population Apoptotic (%),[1]; [5],31% and 30%
same,Population Fragmented Nuclei (%),[1]; [5],11% and 5%
same,Population Healthy Nuclei (%),[1]; [5],79% and 83%
same,Population Hoechst High Intensity Objects (%),[1]; [5],5% and 4%
same,Population Membrane Permeable-Phenotype (%),[1]; [5],0%
same,Population Mitochondria Different-Phenotype (%),[1]; [5],28% and 52%
same,Population Mitotic Cells (%),[1]; [5],68% and 69%
same,Population Normal (%),[1]; [5],94% and 95%
same,Population Pyknosed Nuclei (%),[1]; [5],8% and 11%
same,Population Tubulin-Different-Phenotype (%),[1]; [5],17% and 19%
same,Total Cell Count,[1]; [5],727 and 567
same,Population Apoptotic (%),[1]; [6],41% and 44%
same,Population Fragmented Nuclei (%),[1]; [6],8% and 7%
same,Population Healthy Nuclei (%),[1]; [6],70% and 73%
same,Population Hoechst High Intensity Objects (%),[1]; [6],7% and 14%
same,Population Membrane Permeable-Phenotype (%),[1]; [6],0%
same,Population Mitochondria Different-Phenotype (%),[1]; [6],71% and 83%
same,Population Mitotic Cells (%),[1]; [6],58% and 55%
same,Population Normal (%),[1]; [6],92% and 85%
same,Population Pyknosed Nuclei (%),[1]; [6],21% and 18%
same,Population Tubulin-Different-Phenotype (%),[1]; [6],46%
same,Total Cell Count,[1]; [6],268 and 285
same,Population Apoptotic (%),[1]; [7],13% and 34%
same,Population Fragmented Nuclei (%),[1]; [7],13% and 10%
same,Population Healthy Nuclei (%),[1]; [7],78% and 82%
same,Population Hoechst High Intensity Objects (%),[1]; [7],2% and 4%
same,Population Membrane Permeable-Phenotype (%),[1]; [7],1% and 0%
same,Population Mitochondria Different-Phenotype (%),[1]; [7],24% and 30%
same,Population Mitotic Cells (%),[1]; [7],86% and 65%
same,Population Normal (%),[1]; [7],97% and 95%
same,Population Pyknosed Nuclei (%),[1]; [7],8% and 6%
same,Population Tubulin-Different-Phenotype (%),[1]; [7],17% and 14%
same,Total Cell Count,[1]; [7],1095 and 722
same,Population Apoptotic (%),[1]; [8],55% and 63%
same,Population Fragmented Nuclei (%),[1]; [8],10% and 9%
same,Population Healthy Nuclei (%),[1]; [8],69% and 77%
same,Population Hoechst High Intensity Objects (%),[1]; [8],6%
same,Population Membrane Permeable-Phenotype (%),[1]; [8],0%
same,Population Mitochondria Different-Phenotype (%),[1]; [8],69% and 72%
same,Population Mitotic Cells (%),[1]; [8],44% and 36%
same,Population Normal (%),[1]; [8],93%
same,Population Pyknosed Nuclei (%),[1]; [8],20% and 12%
same,Population Tubulin-Different-Phenotype (%),[1]; [8],49% and 41%
same,Total Cell Count,[1]; [8],283 and 314
same,Population Apoptotic (%),[2]; [3],91% and 77%
same,Population Fragmented Nuclei (%),[2]; [3],20% and 14%
same,Population Healthy Nuclei (%),[2]; [3],70% and 79%
same,Population Hoechst High Intensity Objects (%),[2]; [3],1%
same,Population Membrane Permeable-Phenotype (%),[2]; [3],5% and 4%
same,Population Mitochondria Different-Phenotype (%),[2]; [3],3% and 5%
same,Population Mitotic Cells (%),[2]; [3],8% and 22%
same,Population Normal (%),[2]; [3],98%
same,Population Pyknosed Nuclei (%),[2]; [3],8% and 5%
same,Population Tubulin-Different-Phenotype (%),[2]; [3],4% and 1%
same,Total Cell Count,[2]; [3],282 and 157
same,Population Apoptotic (%),[2]; [4],59% and 56%
same,Population Fragmented Nuclei (%),[2]; [4],18%
same,Population Healthy Nuclei (%),[2]; [4],55% and 62%
same,Population Hoechst High Intensity Objects (%),[2]; [4],4% and 1%
same,Population Membrane Permeable-Phenotype (%),[2]; [4],14% and 15%
same,Population Mitochondria Different-Phenotype (%),[2]; [4],11% and 25%
same,Population Mitotic Cells (%),[2]; [4],40% and 43%
same,Population Normal (%),[2]; [4],95% and 98%
same,Population Pyknosed Nuclei (%),[2]; [4],25% and 19%
same,Population Tubulin-Different-Phenotype (%),[2]; [4],8% and 15%
same,Total Cell Count,[2]; [4],213 and 83
same,Population Apoptotic (%),[2]; [5],88% and 66%
same,Population Fragmented Nuclei (%),[2]; [5],18% and 13%
same,Population Healthy Nuclei (%),[2]; [5],70% and 77%
same,Population Hoechst High Intensity Objects (%),[2]; [5],0% and 1%
same,Population Membrane Permeable-Phenotype (%),[2]; [5],6% and 5%
same,Population Mitochondria Different-Phenotype (%),[2]; [5],3% and 4%
same,Population Mitotic Cells (%),[2]; [5],11% and 33%
same,Population Normal (%),[2]; [5],99% and 98%
same,Population Pyknosed Nuclei (%),[2]; [5],10% and 9%
same,Population Tubulin-Different-Phenotype (%),[2]; [5],4% and 3%
